Data: ChEMBL document CHEMBL1140056, “Design, synthesis, and antitumor activity of new bis-aminomethylnaphthalenes” (2008)
Calls of active or inactive are those of the source. The calls are words filed in the database; no cut-off is given here.

Legend:
[1] = Antitumor activity against human NCI60 cells after 48 hrs by SRB assay; type: functional; conditions: NCI60, 48 h; for TGI: read-out: pTGI (converted)
Method in brief: (§1)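 Run at NCI in the 60-line human tumour panel. Five concentrations at 10-fold dilutions starting from 10^-4 M, with continuous exposure for 48 h. Growth was read by sulforhodamine B protein staining. GI50 (+50% growth), TGI (0% growth) and LC50 were interpolated from the curves, and MG-MID is the arithmetic mean across all tested lines.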

LOX IMVI = experiment: Antitumor activity against human LOXIMVI cells after 48 hrs by SRB assay; type: functional; method in brief: as §1
HT-29 = experiment: Antitumor activity against human HT29 cells after 48 hrs by SRB assay; type: functional; conditions: HT-29, 48 h; method in brief: as §1
MDA-MB-435 = experiment: Antitumor activity against human MDA-MB-435 cells after 48 hrs by SRB assay; type: functional; conditions: MDA-MB-435, 48 h; method in brief: as §1
UACC-257 = experiment: Antitumor activity against human UACC257 cells after 48 hrs by SRB assay; type: functional; conditions: UACC-257, 48 h; method in brief: as §1
Hs-578T = experiment: Antitumor activity against human HS578T cells after 48 hrs by SRB assay; type: functional; method in brief: as §1
SK-MEL-2 = experiment: Antitumor activity against human SK-MEL-2 cells after 48 hrs by SRB assay; type: functional; conditions: SK-MEL-2, 48 h; method in brief: as §1
Tru-Pr1 = experiment: Effect on cell cycle in human […] cells at 10 uM after 48 hrs by FACS analysis; type: functional, cell-based
Method in brief: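 TSU-Pr1 prostate carcinoma cells (5×10^5) in exponential growth were treated for 48 h. They were then centrifuged, fixed in ice-cold 70% ethanol, treated with lysis buffer containing RNase, and stained with propidium iodide. DNA content and cell-cycle phases were read by flow cytometry.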

SR = experiment: Antitumor activity against human SR cells after 48 hrs by SRB assay; type: functional; method in brief: as §1
UACC-62 = experiment: Antitumor activity against human UACC62 cells after 48 hrs by SRB assay; type: functional; conditions: UACC-62, 48 h; method in brief: as §1
[2] = Antitumor activity against human MCF7/ADR-RES cells after 48 hrs by SRB assay; type: functional; conditions: NCI/ADR-RES; method in brief: as §1
MDA-N = experiment: Antitumor activity against human MDA-N cells after 48 hrs by SRB assay; type: functional; method in brief: as §1
M14 = experiment: Antitumor activity against human M14 cells after 48 hrs by SRB assay; type: functional; conditions: M14, 48 h; method in brief: as §1
SK-MEL-28 = experiment: Antitumor activity against human SK-MEL-28 cells after 48 hrs by SRB assay; type: functional; conditions: SK-MEL-28, 48 h; method in brief: as §1
SW-620 = experiment: Antitumor activity against human SW620 cells after 48 hrs by SRB assay; type: functional; conditions: SW-620, 48 h; method in brief: as §1
COLO 205 = experiment: Antitumor activity against human COLO205 cells after 48 hrs by SRB assay; type: functional; conditions: COLO 205, 48 h; method in brief: as §1
T47D = experiment: Antitumor activity against human T47D cells after 48 hrs by SRB assay; type: functional; method in brief: as §1
MOLT-4 = experiment: Antitumor activity against human MOLT4 cells after 48 hrs by SRB assay; type: functional; conditions: MOLT-4, 48 h; method in brief: as §1
K562 = experiment: Antitumor activity against human K562 cells after 48 hrs by SRB assay; type: functional; conditions: K562, 48 h; method in brief: as §1
HCT-116 = experiment: Antitumor activity against human HCT116 cells after 48 hrs by SRB assay; type: functional; conditions: HCT-116, 48 h; method in brief: as §1
Malme-3M = experiment: Antitumor activity against human MALME3M cells after 48 hrs by SRB assay; type: functional; method in brief: as §1
RPMI-8226 = experiment: Antitumor activity against human RPMI8226 cells after 48 hrs by SRB assay; type: functional; conditions: RPMI-8226, 48 h; method in brief: as §1
SK-MEL-5 = experiment: Antitumor activity against human SK-MEL-5 cells after 48 hrs by SRB assay; type: functional; conditions: SK-MEL-5, 48 h; method in brief: as §1
[3] = Antitumor activity against human HL60(TB) cells after 48 hrs by SRB assay; type: functional, HL-60(TB); conditions: HL-60, 48 h
Method in brief: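 NCI 60-cell-line primary screen: five concentrations at 10-fold dilutions starting from 10^-4 M. Cells exposed to drug continuously for 48 h. Growth estimated by sulforhodamine B protein assay. GI50 is the interpolated molar concentration giving +50% growth, TGI the concentration giving 0% growth, and LC50 the concentration giving 50% net cell death.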

MDA-MB-231 = experiment: Antitumor activity against human MDA-MB-231 cells after 48 hrs by SRB assay; type: functional; conditions: MDA-MB-231, 48 h; method in brief: as §1
KM12 = experiment: Antitumor activity against human KM12 cells after 48 hrs by SRB assay; type: functional; conditions: KM12, 48 h; method in brief: as §1
MCF7 = experiment: Antitumor activity against human MCF7 cells after 48 hrs by SRB assay; type: functional; conditions: MCF7, 48 h; method in brief: as §1

Question: Which GI50 [1] does the source give for `c1ccc2cc(CNCCOCCOCCNCc3ccc4ccccc4c3)ccc2c1` here?
Answer: The GI50 was 1700 nM.

Question: And the LC50 [1]?
Answer: Its LC50 is 10000 nM.

Question: And the TGI [1]?
Answer: The TGI was 3720 nM.

Question: Which GI50 (LOX IMVI) does the source give for `COc1ccc2cc(CN3CCC(C4CCN(Cc5ccc6cc(OC)ccc6c5)CC4)CC3)ccc2c1` here?
Answer: The GI50 was 2820 nM.

Question: And the GI50 (HT-29)?
Answer: The GI50 was 3390 nM.

Question: And the GI50 (MDA-MB-435)?
Answer: Its GI50 is 1910 nM.

Question: And the GI50 (UACC-257)?
Answer: The GI50 was 2040 nM.

Question: What about the GI50 [1] of the same molecule?
Answer: Its GI50 is 2950 nM.

Question: What about the TGI [1] of the same molecule?
Answer: Its TGI is 9770 nM.

Question: What about the GI50 (Hs-578T) of the same molecule?
Answer: The GI50 was 10700 nM.

Question: And the GI50 (SK-MEL-2)?
Answer: Its GI50 is 6460 nM.

Question: And the Activity (Tru-Pr1)?
Answer: The Activity was “inactive”.

Question: And the GI50 (SR)?
Answer: The GI50 was 1230 nM.

Question: What about the GI50 (UACC-62) of the same molecule?
Answer: The GI50 was 1910 nM.

Question: And the GI50 [2]?
Answer: The GI50 was 13200 nM.

Question: What about the GI50 (MDA-N) of the same molecule?
Answer: The GI50 was 1700 nM.

Question: What about the GI50 (M14) of the same molecule?
Answer: Its GI50 is 2450 nM.

Question: And the GI50 (SK-MEL-28)?
Answer: Its GI50 is 2630 nM.

Question: What about the GI50 (SW-620) of the same molecule?
Answer: The GI50 was 3160 nM.

Question: What about the GI50 (COLO 205) of the same molecule?
Answer: Its GI50 is 1620 nM.

Question: And the GI50 (T47D)?
Answer: The GI50 was 1780 nM.

Question: What about the GI50 (MOLT-4) of the same molecule?
Answer: The GI50 was 2190 nM.

Question: And the GI50 (K562)?
Answer: Its GI50 is 501 nM.

Question: What about the GI50 (HCT-116) of the same molecule?
Answer: The GI50 was 3470 nM.

Question: And the GI50 (Malme-3M)?
Answer: The GI50 was 2290 nM.

Question: And the GI50 (RPMI-8226)?
Answer: The GI50 was 1740 nM.

Question: And the GI50 (SK-MEL-5)?
Answer: The GI50 was 1480 nM.

Question: What about the GI50 [3] of the same molecule?
Answer: Its GI50 is 2630 nM.

Question: What about the GI50 (MDA-MB-231) of the same molecule?
Answer: Its GI50 is 3310 nM.

Question: What about the GI50 (KM12) of the same molecule?
Answer: Its GI50 is 3240 nM.

Question: What about the GI50 (MCF7) of the same molecule?
Answer: Its GI50 is 5250 nM.

Question: Which GI50 [1] does the source give for `COc1ccc2cc(CNCCOCCOCCNCc3ccc4cc(OC)ccc4c3)ccc2c1` here?
Answer: Its GI50 is 724 nM.

Question: What about the LC50 [1] of the same molecule?
Answer: Its LC50 is 5250 nM.

Question: What about the TGI [1] of the same molecule?
Answer: The TGI was 1910 nM.

Question: With `c1ccc2c(CNCCCCCCCCCCCCNCc3cccc4ccccc34)cccc2c1` as the molecule, how does the GI50 [1] read?
Answer: Its GI50 is 2190 nM.

Question: What about the TGI [1] of the same molecule?
Answer: The TGI was 4370 nM.

Question: With `c1ccc2c(CNCCCCCCCCNCc3cccc4ccccc34)cccc2c1` as the molecule, how does the GI50 [1] read?
Answer: Its GI50 is 2400 nM.

Question: What about the TGI [1] of the same molecule?
Answer: The TGI was 5250 nM.

Question: For `c1ccc2cc(CN3CCC(C4CCN(Cc5ccc6ccccc6c5)CC4)CC3)ccc2c1`, which GI50 [1] is on record?
Answer: Its GI50 is 2880 nM.

Question: What about the LC50 [1] of the same molecule?
Answer: The LC50 was 25100 nM.

Question: And the TGI [1]?
Answer: Its TGI is 8320 nM.

Question: Which results are given for `c1ccc2c(CNCCCN3CCN(CCCNCc4cccc5ccccc45)CC3)cccc2c1`?
Answer: GI50 [1]: 6610 nM; LC50 [1]: 43700 nM; TGI [1]: 19500 nM

Question: With `COc1cc(NS(C)(=O)=O)ccc1Nc1c2ccccc2nc2ccccc12` [AMSACRINE] as the molecule, how does the GI50 [1] read?
Answer: The GI50 was 229 nM.

Question: What about the TGI [1] of the same molecule?
Answer: The TGI was 3390 nM.

Question: Which GI50 [1] does the source give for `c1ccc2c(CNCCCCCCNCc3cccc4ccccc34)cccc2c1` here?
Answer: Its GI50 is 5370 nM.

Question: And the LC50 [1]?
Answer: The LC50 was 29500 nM.

Question: What about the TGI [1] of the same molecule?
Answer: The TGI was 12300 nM.

Question: Which GI50 [1] does the source give for `COc1ccc2cc(CNCCCCCCCCNCc3ccc4cc(OC)ccc4c3)ccc2c1` here?
Answer: Its GI50 is 1150 nM.

Question: What about the LC50 [1] of the same molecule?
Answer: The LC50 was 6310 nM.

Question: And the TGI [1]?
Answer: Its TGI is 2400 nM.

Question: For `COc1ccc2cc(CNCCCN3CCN(CCCNCc4ccc5cc(OC)ccc5c4)CC3)ccc2c1`, which GI50 [1] is on record?
Answer: Its GI50 is 1100 nM.

Question: And the LC50 [1]?
Answer: The LC50 was 5620 nM.

Question: And the TGI [1]?
Answer: The TGI was 2450 nM.

Question: For `c1ccc2c(CN3CCC(C4CCN(Cc5cccc6ccccc56)CC4)CC3)cccc2c1`, which GI50 [1] is on record?
Answer: Its GI50 is 1950 nM.

Question: And the LC50 [1]?
Answer: Its LC50 is 9550 nM.

Question: What about the TGI [1] of the same molecule?
Answer: Its TGI is 4270 nM.

Question: For `O=C1c2c(O)ccc(O)c2C(=O)c2c(NCCNCCO)ccc(NCCNCCO)c21` [MITOXANTRONE], which GI50 [1] is on record?
Answer: The GI50 was 47.9 nM.

Question: What about the TGI [1] of the same molecule?
Answer: The TGI was 692 nM.

Question: With `COc1ccc2cc(CNCCCCCCCCCCCCNCc3ccc4cc(OC)ccc4c3)ccc2c1` as the molecule, how does the GI50 [1] read?
Answer: Its GI50 is 15500 nM.

Question: What about the LC50 [1] of the same molecule?
Answer: Its LC50 is 55000 nM.

Question: What about the TGI [1] of the same molecule?
Answer: The TGI was 29500 nM.

Question: For `COc1ccc2cc(CNCCCCCCNCc3ccc4cc(OC)ccc4c3)ccc2c1`, which GI50 [1] is on record?
Answer: Its GI50 is 603 nM.

Question: And the LC50 [1]?
Answer: Its LC50 is 4070 nM.

Question: And the TGI [1]?
Answer: The TGI was 1740 nM.
